Experimental data taken from ChEMBL document CHEMBL1144540, “Analgesic agents without gastric damage: design and synthesis of structurally simple benzenesulfonanilide-type cyclooxygenase-1-selective inhibitors” (Bioorg Med Chem, 2007).
Calls of active or inactive are those of the source. No cut-off for these calls is given here.

These molecules were tested on Rattus norvegicus (assay: Effect on gastric damage in rat assessed as induction of gastric ulcer at 30 mg/kg, po after 5 hrs). Details: Stomach.
Assay type: functional, organism-based
Parameters: dose 30 mg/kg
How it was run: (§1)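 Male rats, 170–200 g, given a single oral dose in 0.5% CMC vehicle (n = 3–5 per group). Ulcer lengths were measured in millimetres and summed to give an overall gastric damage score per rat. Data are means with SEM.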
With CC(=O)Oc1ccccc1C(=O)O the Activity was “Active”.

What follows are molecules tested on Rattus norvegicus (assay: Effect on gastric damage in rat assessed as induction of gastric ulcer at 10 mg/kg, po after 5 hrs). Details: Stomach.
Assay type: functional, organism-based
Parameters: dose 10 mg/kg
How it was run: as §1
COc1ccc2c(c1)c(CC(=O)O)c(C)n2C(=O)c1ccc(Cl)cc1 was tested, and the Activity was “Active”.

Each molecule was assayed against T1, Prostaglandin G/H synthase 1 (Ovis aries, UniProt P05979) (assay: Inhibition of ovine COX1). Details: not given.
T1 sequence (P05979 whole entry): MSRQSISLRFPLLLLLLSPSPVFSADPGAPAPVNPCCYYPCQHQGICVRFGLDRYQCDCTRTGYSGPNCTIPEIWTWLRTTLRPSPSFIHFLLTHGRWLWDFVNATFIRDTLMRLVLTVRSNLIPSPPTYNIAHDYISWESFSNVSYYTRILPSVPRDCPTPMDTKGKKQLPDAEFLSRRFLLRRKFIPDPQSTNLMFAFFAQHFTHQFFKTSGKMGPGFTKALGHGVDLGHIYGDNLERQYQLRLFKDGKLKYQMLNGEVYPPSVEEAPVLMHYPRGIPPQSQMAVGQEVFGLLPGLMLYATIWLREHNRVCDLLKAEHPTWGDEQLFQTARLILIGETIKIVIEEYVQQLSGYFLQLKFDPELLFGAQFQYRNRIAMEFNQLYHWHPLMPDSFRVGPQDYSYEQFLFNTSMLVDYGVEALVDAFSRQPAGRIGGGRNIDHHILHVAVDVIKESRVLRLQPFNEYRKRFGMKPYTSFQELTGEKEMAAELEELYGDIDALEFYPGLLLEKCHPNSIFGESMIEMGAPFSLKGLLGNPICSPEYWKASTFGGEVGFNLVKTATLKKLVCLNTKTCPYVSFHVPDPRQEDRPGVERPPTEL
How it was run: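 Colorimetric ovine COX inhibitor screening kit, run per the supplier's protocol. Each experiment was run at least twice and the mean was reported.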
For CN(c1ccc(N)cc1)S(=O)(=O)c1ccc(Cl)cc1, the IC50 was 9.2 µM. Molecule Cc1cc(N)ccc1N(C)S(=O)(=O)c1ccc(Cl)cc1 has an IC50 of 26 µM. Molecule Nc1ccc(S(=O)(=O)Nc2ccc(Cl)cc2)cc1 has an IC50 of 12 µM. With CN(c1ccc(Cl)cc1)S(=O)(=O)c1ccc(N)cc1 the IC50 was 3.2 µM. Molecule COc1cc(N)ccc1N(C)S(=O)(=O)c1ccc(Cl)cc1 has an IC50 of 20 µM.

These molecules were tested against T2, Prostaglandin G/H synthase 1 (Ovis aries) (UniProt P05979) (assay: Inhibition of ovine COX1 at 100 uM). Details: not given.
T2 sequence (whole entry): T1 sequence (P05979 whole entry)
How it was run: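 Colorimetric ovine COX inhibitor screening kit, run per the supplier's protocol. […] Each experiment was run at least twice and the mean was reported.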
With Cc1ccccc1NS(=O)(=O)c1ccc([N+](=O)[O-])cc1 the inhibition was 0%. COc1ccc(N(C)S(=O)(=O)c2ccc(N)cc2)cc1 was tested, and the inhibition was 6%. Cc1cccc(NS(=O)(=O)c2ccc(NS(C)(=O)=O)cc2)c1 gave an inhibition of 3%. Molecule Nc1ccc(S(=O)(=O)Nc2ccc(Cl)cc2Cl)cc1 has an inhibition of 6%. Nc1ccc(S(=O)(=O)Nc2ccc(C(F)(F)F)cc2)cc1 was tested, and the inhibition was 14%. Cc1cccc(NS(=O)(=O)c2ccc([N+](=O)[O-])cc2)c1 showed an inhibition of 3%. In the case of Cc1cccc(NS(=O)(=O)c2ccc(N)cc2)c1, the inhibition is reported as 8%. Cc1cc(C)cc(NS(=O)(=O)c2ccc([N+](=O)[O-])cc2)c1 showed an inhibition of 0%. CN(c1ccc(N)cc1)S(=O)(=O)c1ccc(Cl)cc1 showed an inhibition of 68%. In the case of CN(c1ccccc1)S(=O)(=O)c1ccc(N)cc1, the inhibition is reported as 48%. Molecule O=C(O)c1ccc(S(=O)(=O)Nc2cc(C(F)(F)F)cc(C(F)(F)F)c2)cc1 has an inhibition of 25%. Nc1ccc(S(=O)(=O)Nc2ccc(F)cc2)cc1 showed an inhibition of 15%. Nc1ccc(S(=O)(=O)Nc2cc(C(F)(F)F)cc(C(F)(F)F)c2)cc1 was tested, and the inhibition was 30%. In the case of CS(=O)(=O)Nc1ccc(S(=O)(=O)Nc2ccc(Cl)cc2)cc1, the inhibition is reported as 11%. For COc1ccc(NS(=O)(=O)c2ccc(C(=O)O)cc2)cc1, the inhibition was 3%. Work on Nc1ccc(S(=O)(=O)Nc2ccc(I)cc2)cc1 yielded an inhibition of 18%. Work on COc1cc(N)ccc1NS(=O)(=O)c1ccc(Cl)cc1 yielded an inhibition of 1%. With Nc1ccc(NS(=O)(=O)c2ccc(Cl)cc2)cc1 the inhibition was 3%. For O=[N+]([O-])c1ccc(S(=O)(=O)Nc2ccc(C(F)(F)F)cc2)cc1, the inhibition was 1%. With Nc1ccc(S(=O)(=O)Nc2ccccc2)cc1 the inhibition was 0%. Work on COc1ccc(NS(=O)(=O)c2ccc([N+](=O)[O-])cc2)cc1 yielded an inhibition of 0%. Cc1cc(N)ccc1N(C)S(=O)(=O)c1ccc(Cl)cc1 was tested, and the inhibition was 77%. Work on Cc1ccccc1NS(=O)(=O)c1ccc(N)cc1 yielded an inhibition of 5%. Cc1cc(C)cc(NS(=O)(=O)c2ccc(NS(C)(=O)=O)cc2)c1 gave an inhibition of 0%. In the case of CS(=O)(=O)Nc1ccc(S(=O)(=O)Nc2ccccc2)cc1, the inhibition is reported as 0%. In the case of Cc1ccccc1NS(=O)(=O)c1ccc(NS(C)(=O)=O)cc1, the inhibition is reported as 0%. O=[N+]([O-])c1ccc(S(=O)(=O)Nc2ccc(Cl)cc2)cc1 was tested, and the inhibition was 6%. Nc1ccc(S(=O)(=O)Nc2ccccc2Cl)cc1 showed an inhibition of 53%. Nc1ccc(S(=O)(=O)Nc2ccc(Br)cc2)cc1 gave an inhibition of 23%. For CS(=O)(=O)Nc1ccc(S(=O)(=O)Nc2ccc(C(F)(F)F)cc2)cc1, the inhibition was 8%. In the case of Cc1ccccc1NS(=O)(=O)c1ccc(C(=O)O)cc1, the inhibition is reported as 21%. Cc1cccc(NS(=O)(=O)c2ccc(C(=O)O)cc2)c1 was tested, and the inhibition was 0%. In the case of Cc1ccc(NS(=O)(=O)c2ccc(N)cc2)cc1, the inhibition is reported as 52%. Nc1ccc(NS(=O)(=O)c2ccc(Cl)cc2)c(C(F)(F)F)c1 was tested, and the inhibition was 7%. CCN(c1ccc(Cl)cc1)S(=O)(=O)c1ccc(N)cc1 was tested, and the inhibition was 10%. Work on CN(c1ccc(Cl)cc1)S(=O)(=O)c1cccc(N)c1 yielded an inhibition of 39%. With CCCN(c1ccc(Cl)cc1)S(=O)(=O)c1ccc(N)cc1 the inhibition was 0%. Molecule CN(c1ccc(C(F)(F)F)cc1)S(=O)(=O)c1ccc(N)cc1 has an inhibition of 9%. In the case of O=C(O)c1ccc(S(=O)(=O)Nc2ccc(C(F)(F)F)cc2)cc1, the inhibition is reported as 0%. In the case of O=[N+]([O-])c1ccc(S(=O)(=O)Nc2ccccc2)cc1, the inhibition is reported as 0%. Molecule Nc1ccc(S(=O)(=O)Nc2ccc(Cl)cc2)cc1 has an inhibition of 70%. CN(c1ccc(Cl)cc1)S(=O)(=O)c1ccc(N)cc1 gave an inhibition of 78%. CS(=O)(=O)Nc1ccc(S(=O)(=O)Nc2cc(C(F)(F)F)cc(C(F)(F)F)c2)cc1 gave an inhibition of 0%. In the case of Cc1ccc(N(C)S(=O)(=O)c2ccc(N)cc2)cc1, the inhibition is reported as 21%. Nc1ccc(S(=O)(=O)Nc2cccc(Cl)c2)cc1 showed an inhibition of 18%. O=[N+]([O-])c1ccc(S(=O)(=O)Nc2cc(C(F)(F)F)cc(C(F)(F)F)c2)cc1 gave an inhibition of 19%. For COc1cc(N)ccc1N(C)S(=O)(=O)c1ccc(Cl)cc1, the inhibition was 73%. CN(c1ccc(Br)cc1)S(=O)(=O)c1ccc(N)cc1 showed an inhibition of 21%. For Cc1ccc(NS(=O)(=O)c2ccc(NS(C)(=O)=O)cc2)cc1, the inhibition was 12%. With Cc1cc(C)cc(NS(=O)(=O)c2ccc(N)cc2)c1 the inhibition was 13%. CN(c1ccc(F)cc1)S(=O)(=O)c1ccc(N)cc1 gave an inhibition of 0%. Cc1ccc(NS(=O)(=O)c2ccc([N+](=O)[O-])cc2)cc1 was tested, and the inhibition was 44%. Work on O=C(O)c1ccc(S(=O)(=O)Nc2ccccc2)cc1 yielded an inhibition of 11%. Cc1cc(N)ccc1NS(=O)(=O)c1ccc(Cl)cc1 showed an inhibition of 7%. With CN(c1ccc(I)cc1)S(=O)(=O)c1ccc(N)cc1 the inhibition was 18%. Work on COc1ccc(NS(=O)(=O)c2ccc(NS(C)(=O)=O)cc2)cc1 yielded an inhibition of 8%.
